From ChEMBL document CHEMBL4152234, “Aminobenzothiazole derivatives stabilize the thermolabile p53 cancer mutant Y220C and show anticancer activity in p53-Y220C cell lines” (Eur J Med Chem, 2018)
Active and inactive are the calls of the source. The calls are words filed in the database; no cut-off is given here.

Experiments:
Type in all cases: cell-based
[1] = test system: Cellular tumor antigen p53 (Homo sapiens), P04637 [Y220C]; assay: Activation of p53 Y220C mutant in human HuH7 cells assessed as increase in MDM2 mRNA level at 30 uM after 18 hrs by RT-PCR method
How it was run: (§1)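 Real-time PCR. Cells were treated for 18 h, with 0.5% DMSO in both compound and control samples. Relative mRNA levels were quantified by the ΔΔCt method as fold-change against the untreated sample. Each sample was measured in triplicate, and data are given as mean ± SEM with an unpaired t-test.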

[2] = test system: Cellular tumor antigen p53 (Homo sapiens), P04637 [Y220C]; assay: Activation of p53 Y220C mutant in human NUGC3 cells assessed as change in FADD mRNA level at 60 uM after 18 hrs by RT-PCR method relative to control
How it was run: (§2)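 p53 signalling qPCR array covering 84 genes. Cells were exposed for 18 h, with 0.5% DMSO in both compound and control samples. Total RNA was extracted and purified. Fold-changes were calculated by ΔΔCt using β2-microglobulin (B2M) as the housekeeping gene. Two independent biological replicates were run per cell line.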

[3] = target: T1, Cellular tumor antigen p53 (Homo sapiens, UniProt P04637); assay: Activation of p53 in human NUGC4 cells assessed as change in TP73 mRNA level at 60 uM after 18 hrs by RT-PCR method relative to control; conditions: read-out: FC
[4] = test system: Cellular tumor antigen p53 (Homo sapiens), P04637 [Y220C]; assay: Activation of p53 Y220C mutant in human NUGC3 cells assessed as change in CCNG1 mRNA level at 60 uM after 18 hrs by RT-PCR method relative to control; how it was run: as §2
[5] = test system: Cellular tumor antigen p53 (Homo sapiens), P04637 [Y220C]; assay: Activation of p53 Y220C mutant in human NUGC3 cells assessed as change in ESR1 mRNA level at 60 uM after 18 hrs by RT-PCR method relative to control; how it was run: as §2
[6] = test system: Cellular tumor antigen p53 (Homo sapiens), P04637 [Y220C]; assay: Activation of p53 Y220C mutant in human NUGC3 cells assessed as change in NF1 mRNA level at 60 uM after 18 hrs by RT-PCR method relative to control
How it was run: (§3)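 p53 signalling qPCR array covering 84 p53 pathway genes. Cells were exposed for 18 h, and compound and control wells both held 0.5% DMSO. Total RNA was extracted and purified. Fold-changes were calculated by the ΔΔCt method against the untreated sample, with β2-microglobulin (B2M) as the housekeeping gene. Each cell line was run in two independent biological replicates.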

[7] = target: T1, Cellular tumor antigen p53; assay: Activation of p53 in human NUGC4 cells assessed as change in TNFRSF10B mRNA level at 60 uM after 18 hrs by RT-PCR method relative to control; conditions: read-out: FC
[8] = target: T1, Cellular tumor antigen p53; assay: Activation of p53 in human NUGC4 cells assessed as change in MDM2 mRNA level at 60 uM after 18 hrs by RT-PCR method relative to control; conditions: read-out: FC
How it was run: (§4)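 p53 signaling qPCR array of 84 p53-pathway genes. Cells were treated in 6-well plates for 18 h with 0.5% DMSO in compound and control samples. Total RNA was extracted and fold-changes were obtained by the ΔΔCt method against untreated control, with β2-microglobulin (B2M) as housekeeping gene. Two independent biological replicates per cell line.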

[9] = target: T1, Cellular tumor antigen p53; assay: Activation of p53 in human NUGC4 cells assessed as change in PPM1D mRNA level at 60 uM after 18 hrs by RT-PCR method relative to control; conditions: read-out: FC
[10] = test system: Cellular tumor antigen p53 (Homo sapiens), P04637 [Y220C]; assay: Activation of p53 Y220C mutant in human HuH7 cells assessed as increase in NOXA mRNA level at 30 uM after 18 hrs by RT-PCR method; how it was run: as §1
[11] = target: T1, Cellular tumor antigen p53; assay: Activation of p53 in human NUGC4 cells assessed as change in CASP2 mRNA level at 60 uM after 18 hrs by RT-PCR method relative to control; conditions: read-out: FC; how it was run: as §4
[12] = test system: Cellular tumor antigen p53 (Homo sapiens), P04637 [Y220C]; assay: Activation of p53 Y220C mutant in human NUGC3 cells assessed as change in CDC25A mRNA level at 60 uM after 18 hrs by RT-PCR method relative to control; how it was run: as §2
[13] = test system: Cellular tumor antigen p53 (Homo sapiens), P04637 [Y220C]; assay: Activation of p53 Y220C mutant in human NUGC3 cells assessed as change in E2F3 mRNA level at 60 uM after 18 hrs by RT-PCR method relative to control; how it was run: as §2
[14] = test system: Cellular tumor antigen p53 (Homo sapiens), P04637 [Y220C]; assay: Activation of p53 Y220C mutant in human NUGC3 cells assessed as change in STAT1 mRNA level at 60 uM after 18 hrs by RT-PCR method relative to control; how it was run: as §3
[15] = test system: Cellular tumor antigen p53 (Homo sapiens), P04637 [Y220C]; assay: Activation of p53 Y220C mutant in human NUGC3 cells assessed as change in BTG2 mRNA level at 60 uM after 18 hrs by RT-PCR method relative to control; how it was run: as §2
[16] = test system: Cellular tumor antigen p53 (Homo sapiens), P04637 [Y220C]; assay: Activation of p53 Y220C mutant in human NUGC3 cells assessed as change in BBC3 mRNA level at 60 uM after 18 hrs by RT-PCR method relative to control; how it was run: as §2
[17] = test system: Cellular tumor antigen p53 (Homo sapiens), P04637 [Y220C]; assay: Activation of p53 Y220C mutant in human NUGC3 cells assessed as change in TSC1 mRNA level at 60 uM after 18 hrs by RT-PCR method relative to control; how it was run: as §3
[18] = target: T1, Cellular tumor antigen p53; assay: Activation of p53 in human NUGC4 cells assessed as change in JUN mRNA level at 60 uM after 18 hrs by RT-PCR method relative to control; conditions: read-out: FC; how it was run: as §4
[19] = test system: Cellular tumor antigen p53 (Homo sapiens), P04637 [Y220C]; assay: Activation of p53 Y220C mutant in human NUGC3 cells assessed as change in BRCA1 mRNA level at 60 uM after 18 hrs by RT-PCR method relative to control; how it was run: as §2
[20] = target: T1, Cellular tumor antigen p53; assay: Activation of p53 in human NUGC4 cells assessed as change in E2F1 mRNA level at 60 uM after 18 hrs by RT-PCR method relative to control; conditions: read-out: FC; how it was run: as §4
[21] = test system: Cellular tumor antigen p53 (Homo sapiens), P04637 [Y220C]; assay: Activation of p53 Y220C mutant in human NUGC3 cells assessed as change in PTTG1 mRNA level at 60 uM after 18 hrs by RT-PCR method relative to control; how it was run: as §3
[22] = target: T1, Cellular tumor antigen p53; assay: Activation of p53 in human NUGC4 cells assessed as change in TP53AIP1 mRNA level at 60 uM after 18 hrs by RT-PCR method relative to control; conditions: read-out: FC
[23] = target: T1, Cellular tumor antigen p53; assay: Activation of p53 in human NUGC4 cells assessed as change in CDC25C mRNA level at 60 uM after 18 hrs by RT-PCR method relative to control; conditions: read-out: FC; how it was run: as §4
[24] = test system: Cellular tumor antigen p53 (Homo sapiens), P04637 [Y220C]; assay: Activation of p53 Y220C mutant in human NUGC3 cells assessed as change in TP53AIP1 mRNA level at 60 uM after 18 hrs by RT-PCR method relative to control; how it was run: as §3
[25] = test system: Cellular tumor antigen p53 (Homo sapiens), P04637 [Y220C]; assay: Activation of p53 Y220C mutant in human NUGC3 cells assessed as change in TRAF2 mRNA level at 60 uM after 18 hrs by RT-PCR method relative to control; how it was run: as §3
[26] = test system: Cellular tumor antigen p53 (Homo sapiens), P04637 [Y220C]; assay: Activation of p53 Y220C mutant in human NUGC3 cells assessed as change in WT1 mRNA level at 60 uM after 18 hrs by RT-PCR method relative to control; how it was run: as §3
[27] = target: T1, Cellular tumor antigen p53; assay: Activation of p53 in human NUGC4 cells assessed as change in CHEK1 mRNA level at 60 uM after 18 hrs by RT-PCR method relative to control; conditions: read-out: FC; how it was run: as §4
[28] = target: T1, Cellular tumor antigen p53; assay: Activation of p53 in human NUGC4 cells assessed as change in CDKN1A mRNA level at 60 uM after 18 hrs by RT-PCR method relative to control; conditions: read-out: FC; how it was run: as §4

CCNC(=O)c1c(O)c(I)c(-n2cccc2)c2sc(N(CC)CC)nc12
Activity [1]: Active | fold change (FC) [2]: 0.4 | fold induction at 60 µM [3]: 0.4 | fold change (FC) [4]: 1.2 | fold change (FC) [5]: 2.3 | fold change (FC) [6]: 1.4 | fold induction at 60 µM [7]: 1.2 | fold induction at 60 µM [8]: 0.8 | fold induction at 60 µM [9]: 0.9 | Activity [10]: Active | fold induction at 60 µM [11]: 0.7 | fold change (FC) [12]: 0.6 | fold change (FC) [13]: 1.3 | fold change (FC) [14]: 0.8 | fold change (FC) [15]: 1.9 | fold change (FC) [16]: 2.6 | fold change (FC) [17]: 1.3 | fold induction at 60 µM [18]: 0.7 | fold change (FC) [19]: 0.6 | fold induction at 60 µM [20]: 0.5 | fold change (FC) [21]: 1.5 | fold induction at 60 µM [22]: 1 | fold induction at 60 µM [23]: 0.9 | fold change (FC) [24]: 1.5 | fold change (FC) [25]: 1.4 | fold change (FC) [26]: 1.5 | fold induction at 60 µM [27]: 0.7 | fold induction at 60 µM [28]: 1.3
